The source of these data is ChEMBL document CHEMBL1828500, “Synthesis and biological evaluation of dihydroindeno and indeno [1,2-e] [1,2,4]triazolo [3,4-b] [1,3,4]thiadiazines as antimicrobial agents” (2011).

Converted amounts (≈) assume the structure as drawn. The source made the active and inactive calls. The calls are words filed in the database; no cut-off is given here.

One assay deals with Staphylococcus aureus. The experiment in a line: Antibacterial activity against Staphylococcus aureus MTCC 96 at 2 mg/ml after 24 hrs by agar well diffusion method. In kind it is functional. As to conditions: MTCC 96, 24 h, read-out: DIZ. In a few lines: (§1)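 Cultures adjusted to 0.5 McFarland and left 15 min on agar for adsorption. 8 mm wells bored and loaded with compound at 2.0 mg/mL in DMSO. Incubated 37 °C for 24 h. Growth-inhibition zone diameter (mm) read with a zone scale and reported as the average. DMSO served as negative control and ciprofloxacin as positive control.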
(A growth-free zone around the sample is the usual read-out of agar diffusion tests.)
Consider `CC(C)c1nnc2sc3cc4ccccc4c-3nn12`, for which the zone of inhibition at 2000 µg/mL amounted to 15.6 mm.
Consider `CCc1nnc2n1N=C1c3ccccc3CC1S2` (stereo unspecified), for which the zone of inhibition at 2000 µg/mL is 25.3 mm.
`Cc1cccc2c1CC1Sc3nnc(C)n3N=C21` (stereo unspecified): the zone of inhibition at 2000 µg/mL is 27.6 mm.
Consider `CCCc1nnc2n1N=C1c3ccccc3CC1S2` (stereo unspecified), for which the zone of inhibition at 2000 µg/mL was found to be 27.3 mm.
As to `CC(C)c1nnc2n1N=C1c3ccccc3CC1S2` (stereo unspecified), the zone of inhibition at 2000 µg/mL was determined as 28.6 mm.
Regarding `O=C(O)c1cn(C2CC2)c2cc(N3CCNCC3)c(F)cc2c1=O` [CIPROFLOXACIN], the zone of inhibition at 2000 µg/mL turned out to be 26.6 mm.
`Cc1cccc2c3nn4cnnc4sc-3cc12`: the zone of inhibition at 2000 µg/mL is 25.3 mm.

For the next assay, the system named is Bacillus subtilis. Nature of the assay: Antibacterial activity against Bacillus subtilis MTCC 121 at 2 mg/ml after 24 hrs by agar well diffusion method. In kind it is functional. As to conditions: MTCC 121, 24 h, read-out: DIZ. The essentials: as §1
For the molecule `CC(C)c1nnc2sc3cc4ccccc4c-3nn12`, the zone of inhibition at 2000 µg/mL amounted to 17.3 mm.
Still for that read-out and setting: the same measure for `CCc1nnc2n1N=C1c3ccccc3CC1S2` (stereo unspecified): 21.6 mm; for `Cc1cccc2c1CC1Sc3nnc(C)n3N=C21` (stereo unspecified): 31.3 mm; for `CCCc1nnc2n1N=C1c3ccccc3CC1S2` (stereo unspecified): 25 mm.
As to `CC(C)c1nnc2n1N=C1c3ccccc3CC1S2` (stereo unspecified), the zone of inhibition at 2000 µg/mL was determined as 24.6 mm.
On to `O=C(O)c1cn(C2CC2)c2cc(N3CCNCC3)c(F)cc2c1=O` [CIPROFLOXACIN], for which the zone of inhibition at 2000 µg/mL worked out at 24 mm.
Consider `Cc1cccc2c3nn4cnnc4sc-3cc12`, for which the zone of inhibition at 2000 µg/mL came out at 28.6 mm.

A further assay concerns Penicillium sp. The experiment in a line: Antifungal activity against Penicillium sp. assessed as inhibition of mycelial growth at 4 mg/ml after 7 days. In kind it is functional. The following applies: 168 h, read-out: GI. The essentials: (§2)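 Poisoned food method. Molds grown on Sabouraud dextrose agar at 25 °C for 7 days to provide inocula. Molten SDA (45 °C) dosed with compound at 4.0 mg/mL in DMSO, then solidified. 8 mm fungal plugs from colony margins placed centrally. Incubated 25 °C for 7 days, in triplicate. % mycelial growth inhibition calculated from colony diameters versus DMSO control. Fluconazole served as positive control.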
For `CC(C)c1nnc2sc3cc4ccccc4c-3nn12`, the inhibition of growth at 4000 µg/mL came out at 44.4%.
On the same count and under the same terms, the same measure for `CCc1nnc2n1N=C1c3ccccc3CC1S2` (stereo unspecified): 57.7%; for `Cc1cccc2c1CC1Sc3nnc(C)n3N=C21` (stereo unspecified): 67.7%.
Turning to `CCCc1nnc2n1N=C1c3ccccc3CC1S2` (stereo unspecified), the inhibition of growth at 4000 µg/mL is 53.3%.
Regarding `CC(C)c1nnc2n1N=C1c3ccccc3CC1S2` (stereo unspecified), the inhibition of growth at 4000 µg/mL stood at 51.1%.
For `Cc1cccc2c3nn4cnnc4sc-3cc12`, the inhibition of growth at 4000 µg/mL was 66.6%.

A further assay concerns Staphylococcus aureus. Nature of the assay: Antibacterial activity against Staphylococcus aureus MTCC 96 after 24 hrs by agar well diffusion method. In kind it is functional. As to conditions: MTCC 96, 24 h. In a few lines:
(§3)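 MIC by modified agar well diffusion. Two-fold serial dilutions (DMSO stock diluted in sterile distilled water), range 256 to 0.5, placed in wells in triplicate. Agar was pre-seeded with 100 standardized inoculum at 10⁶ cfu/mL. Incubated aerobically at 37 °C for 24 h. MIC taken as lowest concentration giving a clear zone, i.e. complete growth inhibition.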
Consider `CC(C)c1nnc2sc3cc4ccccc4c-3nn12`, for which the MIC turned out to be 128 µg/mL (≈ 477 µM).
Take `CCc1nnc2n1N=C1c3ccccc3CC1S2` (stereo unspecified): the lowest concentration to inhibit growth (MIC) was 16 µg/mL (≈ 62.4 µM).
`Cc1cccc2c1CC1Sc3nnc(C)n3N=C21` (stereo unspecified) registered an MIC of 8 µg/mL (≈ 31.2 µM).
`CCCc1nnc2n1N=C1c3ccccc3CC1S2` (stereo unspecified): it took 8 µg/mL (≈ 29.6 µM) to inhibit growth (MIC).
As to `CC(C)c1nnc2n1N=C1c3ccccc3CC1S2` (stereo unspecified), the MIC was 4 µg/mL (≈ 14.8 µM). This MIC is about 2-fold lower than that of the molecule before.
Same read-out and setting: with `O=C(O)c1cn(C2CC2)c2cc(N3CCNCC3)c(F)cc2c1=O` [CIPROFLOXACIN] the figure was 5 µg/mL (≈ 15.1 µM); with `Cc1cccc2c3nn4cnnc4sc-3cc12`, 16 µg/mL (≈ 66.6 µM).

For the next assay, the system named is Pseudomonas aeruginosa. Nature of the assay: Antibacterial activity against Pseudomonas aeruginosa MTCC 741 at 2 mg/ml after 24 hrs by agar well diffusion method. It is filed as functional.
Settings: not given
The essentials:
as §1
For the molecule `CC(C)c1nnc2sc3cc4ccccc4c-3nn12`, the “diameter of the inhibition zone (DIZ)” value was “inactive”.

The assay is the same for the next values; noted with them: MTCC 741, 24 h, read-out: DIZ.
For the molecule `CCc1nnc2n1N=C1c3ccccc3CC1S2` (stereo unspecified), the zone of inhibition at 2000 µg/mL came out at 16 mm.
As to `Cc1cccc2c1CC1Sc3nnc(C)n3N=C21` (stereo unspecified), the zone of inhibition at 2000 µg/mL was determined as 18.6 mm.
`CCCc1nnc2n1N=C1c3ccccc3CC1S2` (stereo unspecified): the zone of inhibition at 2000 µg/mL came to 18.6 mm.
On the same count and under the same terms, the same measure for `CC(C)c1nnc2n1N=C1c3ccccc3CC1S2` (stereo unspecified): 19.3 mm.
As for `O=C(O)c1cn(C2CC2)c2cc(N3CCNCC3)c(F)cc2c1=O` [CIPROFLOXACIN], the zone of inhibition at 2000 µg/mL came to 22 mm.
Consider `Cc1cccc2c3nn4cnnc4sc-3cc12`, for which the zone of inhibition at 2000 µg/mL amounted to 18.3 mm.

A further assay concerns Aspergillus flavus. Nature of the assay: Antifungal activity against Aspergillus flavus assessed as inhibition of mycelial growth at 4 mg/ml after 7 days. It is filed as functional. The following applies: 168 h, read-out: GI. In a few lines: as §2
On to `CC(C)c1nnc2sc3cc4ccccc4c-3nn12`, for which the inhibition of growth at 4000 µg/mL amounted to 50%.
Consider `CCc1nnc2n1N=C1c3ccccc3CC1S2` (stereo unspecified), for which the inhibition of growth at 4000 µg/mL is 55.5%.
In the case of `Cc1cccc2c1CC1Sc3nnc(C)n3N=C21` (stereo unspecified), the inhibition of growth at 4000 µg/mL stood at 68.8%.
As for `CCCc1nnc2n1N=C1c3ccccc3CC1S2` (stereo unspecified), the inhibition of growth at 4000 µg/mL turned out to be 52.5%.
On to `CC(C)c1nnc2n1N=C1c3ccccc3CC1S2` (stereo unspecified), for which the inhibition of growth at 4000 µg/mL amounted to 51.1%.
Turning to `Cc1cccc2c3nn4cnnc4sc-3cc12`, the inhibition of growth at 4000 µg/mL amounted to 68.8%.

For the next assay, the system named is Aspergillus niger. The experiment in a line: Antifungal activity against Aspergillus niger assessed as inhibition of mycelial growth at 4 mg/ml after 7 days. The following applies: 168 h, read-out: GI. It is filed as functional. The essentials:
as §2
`CC(C)c1nnc2sc3cc4ccccc4c-3nn12`: the inhibition of growth at 4000 µg/mL stood at 48.8%.
In the case of `CCc1nnc2n1N=C1c3ccccc3CC1S2` (stereo unspecified), the inhibition of growth at 4000 µg/mL is 58.8%.
The same measure, in the same setting: with `Cc1cccc2c1CC1Sc3nnc(C)n3N=C21` (stereo unspecified) the figure was 67.7%; with `CCCc1nnc2n1N=C1c3ccccc3CC1S2` (stereo unspecified), 55.5%.
Take `CC(C)c1nnc2n1N=C1c3ccccc3CC1S2` (stereo unspecified): the inhibition of growth at 4000 µg/mL is 53.3%.
On the same count and under the same terms, with `Cc1cccc2c3nn4cnnc4sc-3cc12` the figure was 71.1%.

A further assay deals with Escherichia coli. Nature of the assay: Antibacterial activity against Escherichia coli MTCC 1652 at 2 mg/ml after 24 hrs by agar well diffusion method. It is filed as functional.
Settings: not given
The essentials: as §1
On to `CC(C)c1nnc2sc3cc4ccccc4c-3nn12`, for which the “diameter of the inhibition zone (DIZ)” value was “inactive”.

Still in this assay, the particulars now being: MTCC 1652, 24 h, read-out: DIZ.
As to `CCc1nnc2n1N=C1c3ccccc3CC1S2` (stereo unspecified), the zone of inhibition at 2000 µg/mL stood at 18.3 mm.
On to `Cc1cccc2c1CC1Sc3nnc(C)n3N=C21` (stereo unspecified), for which the zone of inhibition at 2000 µg/mL was 20.6 mm.
In the case of `CCCc1nnc2n1N=C1c3ccccc3CC1S2` (stereo unspecified), the zone of inhibition at 2000 µg/mL is 19.3 mm.
On the same count and under the same terms, with `CC(C)c1nnc2n1N=C1c3ccccc3CC1S2` (stereo unspecified) the figure was 20.6 mm; with `Cc1cccc2c3nn4cnnc4sc-3cc12`, 20.6 mm.

The subject of the next assay is Bacillus subtilis. The experiment in a line: Antibacterial activity against Bacillus subtilis MTCC 121 after 24 hrs by agar well diffusion method. It is filed as functional. As to conditions: MTCC 121, 24 h. The essentials: as §3
In turn, `CC(C)c1nnc2sc3cc4ccccc4c-3nn12` registered an MIC of 128 µg/mL (≈ 477 µM).
Still for that read-out and setting: with `CCc1nnc2n1N=C1c3ccccc3CC1S2` (stereo unspecified) the figure was 32 µg/mL (≈ 125 µM); with `Cc1cccc2c1CC1Sc3nnc(C)n3N=C21` (stereo unspecified), 2 µg/mL (≈ 7.8 µM).
For `CCCc1nnc2n1N=C1c3ccccc3CC1S2` (stereo unspecified), the MIC stood at 16 µg/mL (≈ 59.2 µM).
The same measure, in the same setting: with `CC(C)c1nnc2n1N=C1c3ccccc3CC1S2` (stereo unspecified) the figure was 16 µg/mL (≈ 59.2 µM); with `O=C(O)c1cn(C2CC2)c2cc(N3CCNCC3)c(F)cc2c1=O` [CIPROFLOXACIN], 5 µg/mL (≈ 15.1 µM); with `Cc1cccc2c3nn4cnnc4sc-3cc12`, 4 µg/mL (≈ 16.6 µM).

The next assay concerns Pseudomonas aeruginosa. The experiment in a line: Antibacterial activity against Pseudomonas aeruginosa MTCC 741 after 24 hrs by agar well diffusion method. In kind it is functional. As to conditions: MTCC 741, 24 h. The essentials:
as §3
`CCc1nnc2n1N=C1c3ccccc3CC1S2` (stereo unspecified) came in with an MIC of 128 µg/mL (≈ 499 µM).
For `Cc1cccc2c1CC1Sc3nnc(C)n3N=C21` (stereo unspecified), the lowest concentration to inhibit growth (MIC) was 64 µg/mL (≈ 250 µM). This MIC lies about 2-fold lower than the previous one.
Molecule `CCCc1nnc2n1N=C1c3ccccc3CC1S2` (stereo unspecified) returned an MIC of 64 µg/mL (≈ 237 µM).
As to `CC(C)c1nnc2n1N=C1c3ccccc3CC1S2` (stereo unspecified), the MIC turned out to be 32 µg/mL (≈ 118 µM). Compared with the last molecule, the MIC is about 2-fold lower.
Same read-out and setting: the same measure for `O=C(O)c1cn(C2CC2)c2cc(N3CCNCC3)c(F)cc2c1=O` [CIPROFLOXACIN]: 5 µg/mL (≈ 15.1 µM); for `Cc1cccc2c3nn4cnnc4sc-3cc12`: 128 µg/mL (≈ 533 µM).

Another assay relates to Escherichia coli. Nature of the assay: Antibacterial activity against Escherichia coli MTCC 1652 after 24 hrs by agar well diffusion method. As to conditions: MTCC 1652, 24 h. It is filed as functional. The essentials:
as §3
`CCc1nnc2n1N=C1c3ccccc3CC1S2` (stereo unspecified) returned an MIC of 64 µg/mL (≈ 250 µM).
Turning to `Cc1cccc2c1CC1Sc3nnc(C)n3N=C21` (stereo unspecified), the MIC was 64 µg/mL (≈ 250 µM).
As for `CCCc1nnc2n1N=C1c3ccccc3CC1S2` (stereo unspecified), the MIC amounted to 64 µg/mL (≈ 237 µM).
`CC(C)c1nnc2n1N=C1c3ccccc3CC1S2` (stereo unspecified) yielded an MIC of 64 µg/mL (≈ 237 µM).
`O=C(O)c1cn(C2CC2)c2cc(N3CCNCC3)c(F)cc2c1=O` [CIPROFLOXACIN] registered an MIC of 5 µg/mL (≈ 15.1 µM).
The molecule `Cc1cccc2c3nn4cnnc4sc-3cc12` showed an MIC of 64 µg/mL (≈ 266 µM).

The MIC is the lowest concentration found to suppress growth. Lower therefore signals a more susceptible organism.
